Results taken from ChEMBL document CHEMBL3779815, “Synthesis of newer 1,2,3-triazole linked chalcone and flavone hybrid compounds and evaluation of their antimicrobial and cytotoxic activities” (Eur J Med Chem, 2016).
Converted amounts (≈) assume the structure as drawn.

Columns and labels:
Staphylococcus aureus = assay: Antibacterial activity against Staphylococcus aureus […] after 18 to 24 hrs by micro-dilution method; assay type: functional
Enterococcus faecalis = assay: Antibacterial activity against Enterococcus faecalis ATCC 29212 after 18 to 24 hrs by micro-dilution assay; assay type: functional
Escherichia coli = assay: Antibacterial activity against Escherichia coli ATCC 35218 after 18 to 24 hrs by micro-dilution method; assay type: functional
Pseudomonas aeruginosa = assay: Antibacterial activity against Pseudomonas aeruginosa […] after 18 to 24 hrs by micro-dilution method; assay type: functional
Shigella boydii = assay: Antibacterial activity against Shigella boydii clinical isolate after 18 to 24 hrs by micro-dilution method; assay type: functional
Klebsiella pneumoniae = assay: Antibacterial activity against Klebsiella pneumoniae ATCC 27736 after 18 to 24 hrs by micro-dilution method; assay type: functional
Candida albicans [1] = assay: Antifungal activity against Candida albicans ATCC 90028 after 18 to 24 hrs by micro-dilution method; assay type: functional
In short: (§1)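 Microdilution MIC run as the antibacterial protocol but on Sabouraud dextrose […] pH 7.3±0.2; compounds 100 to 0.78 μg/mL in twofold steps; saline-prepared inocula 1-2 × 10⁷ cfu/mL, 0.01 mL added; 37 °C aerobic, 18-24 h; MIC read as lowest concentration without visible growth or turbidity; fluconazole reference.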

Candida albicans [2] = assay: Antifungal activity against Candida albicans clinical isolate after 18 to 24 hrs by micro-dilution method; assay type: functional; in short: as §1
Candida tropicalis = assay: Antifungal activity against Candida tropicalis ATCC 750 after 18 to 24 hrs by micro-dilution method; assay type: functional; in short: as §1
Candida parapsilosis = assay: Antifungal activity against Candida parapsilosis ATCC 22019 after 18 to 24 hrs by micro-dilution method; assay type: functional; details: Lodderomyces parapsilosis; in short: as §1
Cryptococcus neoformans = assay: Antifungal activity against Cryptococcus neoformans clinical isolate after 18 to 24 hrs by micro-dilution method; assay type: functional; in short: as §1
Arthrodermataceae = assay: Antifungal activity against Dermatophyte clinical isolate after 18 to 24 hrs by micro-dilution method; assay type: functional; in short: as §1
Aspergillus niger = assay: Antifungal activity against Aspergillus niger clinical isolate after 18 to 24 hrs by micro-dilution method; assay type: functional; in short: as §1
Aspergillus fumigatus = assay: Antifungal activity against Aspergillus fumigatus clinical isolate after 18 to 24 hrs by micro-dilution method; assay type: functional; in short: as §1
Plasmodium falciparum = assay: Antimalarial activity against erythrocytic stage of chloroquine sensitive Plasmodium falciparum 3D7 assessed as inhibition of parasitemia after 48 hrs by Giemsa staining based microscopic analysis; assay type: functional, organism-based; details: 3D7, 48 h
In short: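 Asynchronous culture on human O⁺ erythrocytes, 1-1.5% parasitemia, 4% hematocrit, RPMI-1640 with HEPES, NaHCO₃, glutamine, gentamycin, Albumax II; drug 0.10-100 μg/mL, 48 h, 37 °C, medium changed at 24 h; triplicate wells; Giemsa thin smears, about 4,000 erythrocytes counted at 1,000X; % parasitemia inhibition versus control gives IC50.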

[3] = Cytotoxicity against human HuH7 cells after 72 hrs by MTT assay; assay type: cell-based, Huh-7
In short: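 Huh-7 cells, 4 × 10³/well in DMEM with 10% FBS and penicillin-streptomycin-glutamine; eight 2-fold dilutions 100-0.78 μg/mL, 72 h; MTT added 2-4 h, then isopropanol/Triton X-100/HCl solubilization 2 h dark, RT; absorbance 570 nm; CC50 as mean of at least two experiments in duplicate.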

MIC (Staphylococcus aureus) [µg/mL]	MIC (Enterococcus faecalis) [µg/mL]	MIC (Escherichia coli) [µg/mL]	MIC (Pseudomonas aeruginosa) [µg/mL]	MIC (Shigella boydii) [µg/mL]	MIC (Klebsiella pneumoniae) [µg/mL]	MIC (Candida albicans [1]) [µg/mL]	MIC (Candida albicans [2]) [µg/mL]	MIC (Candida tropicalis) [µg/mL]	MIC (Candida parapsilosis) [µg/mL]	MIC (Cryptococcus neoformans) [µg/mL]	MIC (Arthrodermataceae) [µg/mL]	MIC (Aspergillus niger) [µg/mL]	MIC (Aspergillus fumigatus) [µg/mL]	IC50 (Plasmodium falciparum) [µg/mL]	Compound	CC50 at 72 h [3] [µg/mL]
> 100	100 (≈ 185 µM)	100 (≈ 185 µM)	> 100	> 100	> 100	> 100	> 100	100 (≈ 185 µM)	> 100	100 (≈ 185 µM)	> 100	> 100	> 100	7.52 (≈ 13.9 µM)	COc1cc(O)c(C(=O)/C=C/c2ccc(OC)c(OCc3cn(-c4ccc(F)c(Cl)c4)nn3)c2)c(OC)c1	> 100
> 100	> 100	100 (≈ 136 µM)	100 (≈ 136 µM)	> 100	> 100	> 100	> 100	100 (≈ 136 µM)	> 100	> 100	> 100	100 (≈ 136 µM)	> 100	10.4 (≈ 14.2 µM)	COc1cc(OC)c2c(=O)cc(-c3ccc(OCc4cn(-c5ccc(F)c(Cl)c5)nn4)c(OCc4cn(-c5ccc(F)c(Cl)c5)nn4)c3)oc2c1	> 100
> 100	> 100	> 100	> 100	> 100	> 100	> 100	> 100	> 100	> 100	> 100	> 100	> 100	> 100	4.79 (≈ 9.19 µM)	COc1cc(OC)c2c(=O)cc(-c3ccc(OCc4cn(-c5ccc(F)cc5F)nn4)c(OC)c3)oc2c1	> 100
> 100	50 (≈ 92.6 µM)	50 (≈ 92.6 µM)	100 (≈ 185 µM)	25 (≈ 46.3 µM)	> 100	> 100	> 100	> 100	> 100	> 100	> 100	100 (≈ 185 µM)	> 100	2.74 (≈ 5.07 µM)	COc1cc(O)c(C(=O)/C=C/c2ccc(OCc3cn(-c4ccc(F)c(Cl)c4)nn3)c(OC)c2)c(OC)c1	> 100
> 100	> 100	> 100	> 100	> 100	> 100	12.5 (≈ 23.2 µM)	12.5 (≈ 23.2 µM)	12.5 (≈ 23.2 µM)	12.5 (≈ 23.2 µM)	6.25 (≈ 11.6 µM)	12.5 (≈ 23.2 µM)	50 (≈ 92.9 µM)	50 (≈ 92.9 µM)	4.48 (≈ 8.33 µM)	COc1cc(OC)c2c(=O)cc(-c3ccc(OCc4cn(-c5ccc(F)c(Cl)c5)nn4)c(OC)c3)oc2c1	> 100
> 100	100 (≈ 136 µM)	> 100	> 100	100 (≈ 136 µM)	> 100	> 100	> 100	> 100	> 100	> 100	> 100	> 100	> 100	10.9 (≈ 14.8 µM)	COc1cc(O)c(C(=O)/C=C/c2ccc(OCc3cn(-c4ccc(F)c(Cl)c4)nn3)c(OCc3cn(-c4ccc(F)c(Cl)c4)nn3)c2)c(OC)c1	> 100

Second part, the molecule before the results:

Compound	MIC (Staphylococcus aureus) [µg/mL]	MIC (Enterococcus faecalis) [µg/mL]	MIC (Escherichia coli) [µg/mL]	MIC (Pseudomonas aeruginosa) [µg/mL]	MIC (Shigella boydii) [µg/mL]	MIC (Klebsiella pneumoniae) [µg/mL]	MIC (Candida albicans [1]) [µg/mL]	MIC (Candida albicans [2]) [µg/mL]	MIC (Candida tropicalis) [µg/mL]	MIC (Candida parapsilosis) [µg/mL]	MIC (Cryptococcus neoformans) [µg/mL]	MIC (Arthrodermataceae) [µg/mL]	MIC (Aspergillus niger) [µg/mL]	MIC (Aspergillus fumigatus) [µg/mL]	IC50 (Plasmodium falciparum) [µg/mL]	CC50 at 72 h [3] [µg/mL]
COc1cc(O)c(C(=O)/C=C/c2ccc(OC)c(OCc3cn(-c4ccccc4Cl)nn3)c2)c(OC)c1	25 (≈ 47.9 µM)	25 (≈ 47.9 µM)	50 (≈ 95.8 µM)	100 (≈ 192 µM)	12.5 (≈ 23.9 µM)	> 100	6.25 (≈ 12 µM)	12.5 (≈ 23.9 µM)	6.25 (≈ 12 µM)	12.5 (≈ 23.9 µM)	12.5 (≈ 23.9 µM)	12.5 (≈ 23.9 µM)	12.5 (≈ 23.9 µM)	12.5 (≈ 23.9 µM)	8.03 (≈ 15.4 µM)	> 100
COc1cc(O)c(C(=O)/C=C/c2ccc(OC)c(OCc3cn(-c4ccc(F)cc4Cl)nn3)c2)c(OC)c1	100 (≈ 185 µM)	> 100	> 100	> 100	> 100	> 100	> 100	> 100	> 100	> 100	> 100	> 100	> 100	> 100	4.92 (≈ 9.11 µM)	> 100
COc1cc(O)c(C(=O)/C=C/c2ccc(OC)c(OCc3cn(-c4ccc(F)cc4F)nn3)c2)c(OC)c1	100 (≈ 191 µM)	25 (≈ 47.8 µM)	50 (≈ 95.5 µM)	> 100	12.5 (≈ 23.9 µM)	> 100	> 100	> 100	> 100	> 100	> 100	> 100	50 (≈ 95.5 µM)	50 (≈ 95.5 µM)	9.54 (≈ 18.2 µM)	> 100
COc1cc(O)c(C(=O)/C=C/c2ccc(OCc3cn(-c4ccccc4Cl)nn3)c(OC)c2)c(OC)c1	12.5 (≈ 23.9 µM)	6.25 (≈ 12 µM)	6.25 (≈ 12 µM)	12.5 (≈ 23.9 µM)	6.25 (≈ 12 µM)	25 (≈ 47.9 µM)	> 100	> 100	> 100	> 100	> 100	> 100	> 100	> 100	6.78 (≈ 13 µM)	> 100
COc1cc(O)c(C(=O)/C=C/c2ccc(OCc3cn(-c4ccc(Cl)cc4)nn3)c(OC)c2)c(OC)c1	> 100	> 100	> 100	> 100	> 100	> 100	12.5 (≈ 23.9 µM)	6.25 (≈ 12 µM)	6.25 (≈ 12 µM)	12.5 (≈ 23.9 µM)	12.5 (≈ 23.9 µM)	12.5 (≈ 23.9 µM)	25 (≈ 47.9 µM)	25 (≈ 47.9 µM)	5.08 (≈ 9.73 µM)	> 100
COc1cc(O)c(C(=O)/C=C/c2ccc(OCc3cn(-c4ccc(F)cc4Cl)nn3)c(OC)c2)c(OC)c1	6.25 (≈ 11.6 µM)	6.25 (≈ 11.6 µM)	12.5 (≈ 23.2 µM)	12.5 (≈ 23.2 µM)	12.5 (≈ 23.2 µM)	25 (≈ 46.3 µM)	50 (≈ 92.6 µM)	> 100	100 (≈ 185 µM)	> 100	> 100	25 (≈ 46.3 µM)	100 (≈ 185 µM)	> 100	6.27 (≈ 11.6 µM)	> 100
